The record followed here is ChEMBL document CHEMBL1123084, “Decomposition reactions of (hydroxyalkyl) nitrosoureas and related compounds: possible relationship to carcinogenicity” (J Med Chem, 1985).

Holding throughout (assay type): ADME
The nature of data set [1]: Half life in buffer. The gist of the method:
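Compound was dissolved in pH 7.4 phosphate buffer (0.067 or 0.1 M) in sealed vials at 37 °C. Loss of parent was monitored by HPLC, and the first-order half-life was derived from ln concentration vs time.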

Data set [2] in a line: Half life in 0.10 M buffer, pH = 7.4.
Data set [3] can be described thus: Half life in 0.067 M (D2O), pH = 7.4.
Data set [4] is described as follows: Half life in 0.067 M buffer, pH = 7.4.
The nature of data set [5]: Half life in 0.01 M HClO4, pH = 3.0. The gist of the method: (§1)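 Compound at 0.02-0.03 M was decomposed in sealed vials at 37 °C. The pH 3.0 medium was perchloric acid; the other pH values used 0.067 M phosphate buffer (pH 5.5, 6.0, 6.5, 8.0). Loss of starting material was followed by HPLC, and half-life came from first-order ln concentration vs time plots.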
Data set [6] is described as follows: Half life in 0.067 M (D20), pH = 6.5. The note with it: 0.067 M (D2O). The gist of the method:
as §1

Data set [7] can be described thus: Half life in 0.067 M (D20), pH = 6.0. The note with it: 0.067 M (D2O). The gist of the method:
as §1

A short description of data set [8]: Half life in 0.067 M buffer, pH = 8. The gist of the method: as §1
Data set [9] can be described thus: Half life in 0.10 M (D20), pH = 7.4. The note with it: 0.10 M (D2O).
The nature of data set [10]: Half life in 0.067 M (D20), pH = 5.5. The following applies: 0.067 M (D2O). In short, it runs like this:
as §1

`CC(O)CN(N=O)C(N)=O` (stereo unspecified): the half-life in [1] worked out at 15 min; in [2] it was 20 min; in [3], 70 min; in [4] (0.067 M buffer), 14.5 min; in data set [5] it was 600 min; in [6], 26 min. In addition, the half-life came to 120 min in data set [7], 6.5 min in data set [8], 37.2 min in data set [9] and 410 min in data set [10]. This compound also showed a T1/2 in data set [4] (buffer) of 9.5 min.
